The text below walks through data of ChEMBL document CHEMBL1135740, “Design, synthesis, and activity of a novel series of factor Xa inhibitors: optimization of arylamidine groups” (J Med Chem, 2002).

Data set [1] in a line: Plasma concentration after intravenous aministration at 30 min. (1 mg/kg, n=3). In kind it is ADME, organism-based. Conditions: rat. The method, boiled down: (§1)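 Rats dosed intravenously at 1 mg/kg (n = 3). Plasma drug concentrations were measured at 30 min and at 1 h (60 min) and reported in µM.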
For data set [2], the target named is Prothrombin (Homo sapiens, UniProt P00734). The experiment in a line: Inhibitory constant against human coagulation factor II (thrombin) for selectivity within coagulation cascade.
Data set [3] has as its target Coagulation factor X (Homo sapiens, UniProt P00742). In words: Inhibitory constant against human coagulation factor Xa (fXa).
Data set [4] concerns the target T1, Serine protease 1 (Bos taurus, UniProt P00760).
T1 sequence (P00760 whole entry): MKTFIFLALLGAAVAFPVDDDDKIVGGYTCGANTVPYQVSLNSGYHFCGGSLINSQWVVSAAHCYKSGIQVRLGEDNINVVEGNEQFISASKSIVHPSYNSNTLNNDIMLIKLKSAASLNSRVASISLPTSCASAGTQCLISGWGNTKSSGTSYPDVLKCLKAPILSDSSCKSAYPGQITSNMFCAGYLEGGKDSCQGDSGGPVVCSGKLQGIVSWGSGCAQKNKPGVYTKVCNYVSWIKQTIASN
In words: Inhibitory constant against bovine trypsin for general specificity against serine proteases.

The nature of data set [5]: Plasma concentration after intravenous aministration at 1hr, (1 mg/kg, n=3). In kind it is ADME, organism-based. The note with it: rat. The method, boiled down: as §1
A short description of data set [6]: Plasma concentration after intravenous aministration at 60 min. (1 mg/kg, n=3). In kind it is ADME, organism-based. The note with it: rat. The gist of the method:
as §1

A short description of data set [7]: Plasma concentration after oral aministration at 1 hr. (10 mg/kg). In kind it is ADME, organism-based. Conditions: rat. The gist of the method:
(§2)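 Rats were dosed orally at 10 mg/kg. Plasma drug concentrations were measured at 1, 2 and 4 h and reported in µM.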

Data set [8] is described as follows: Plasma concentration after oral aministration at 2 hr. (10 mg/kg). Conditions: rat. In kind it is ADME, organism-based. The gist of the method:
as §2

Data set [9] is described as follows: Plasma concentration after oral aministration at 4 hr. (10 mg/kg). In kind it is ADME, organism-based. Conditions: rat. The method, boiled down:
as §2

Coagulation factor X, sequence (P00742 41-179 limits assumed): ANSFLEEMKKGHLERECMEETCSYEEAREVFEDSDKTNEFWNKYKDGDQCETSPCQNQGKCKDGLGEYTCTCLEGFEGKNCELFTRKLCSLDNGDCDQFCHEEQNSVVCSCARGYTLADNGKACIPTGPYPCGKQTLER
Coagulation factor X, sequence (P00742 235-488 limits assumed): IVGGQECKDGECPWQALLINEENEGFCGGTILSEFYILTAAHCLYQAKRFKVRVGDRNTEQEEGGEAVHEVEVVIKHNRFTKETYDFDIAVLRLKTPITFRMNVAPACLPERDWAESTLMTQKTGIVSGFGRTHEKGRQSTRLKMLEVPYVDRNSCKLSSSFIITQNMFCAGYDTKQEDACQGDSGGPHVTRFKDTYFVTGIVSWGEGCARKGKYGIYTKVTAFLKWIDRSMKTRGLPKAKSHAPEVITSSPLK

On to `N=C(N)c1cccc(Oc2cc(C(=O)O)cc(Oc3cc(C(=N)N)ccc3O)n2)c1`, for which the concentration at 0.5 h in data set [1] stood at 1900 nM. Moreover, the Ki in data set [2] worked out at 5100 nM; in data set [3], 6 nM; in data set [4] it was 520 nM.
`N=C(N)c1cccc(Oc2cc(C(=O)O)cc(Oc3cccc(C(=N)N)c3)n2)c1`: in data set [1], the concentration at 0.5 h is 800 nM.
Turning to `Cc1cn(-c2cccc(Oc3cc(C(=O)O)cc(Oc4cc(C(=N)N)ccc4O)n3)c2)cn1`, the values for the Ki in data set [2], in data set [3] and in data set [4] were 650 nM, 13 nM and 160 nM, respectively.
The matching figures for `Cc1c(F)c(Oc2cccc(C(=O)N(C)C)c2)nc(Oc2cccc(C(=N)N)c2O)c1F`: more than 5000 nM, more than 5000 nM and more than 5000 nM.
Take `Cc1c(F)c(Oc2cccc(N(C)C)c2)nc(Oc2cc(C(=N)N)ccc2O)c1F`: the inhibitory constant (Ki) was 190 nM in [2], 3 nM in [3] and 1000 nM in [4].
With `Cc1c(F)c(Oc2cccc(C(=N)N)c2)nc(Oc2cccc(C(=N)N)c2)c1F`, the concentration at 0.5 h in data set [1] was 100 nM.
As for `CCOC(=O)c1ccc(N(C)C)cc1Oc1nc(Oc2cccc(C(=N)N)c2)c(F)c(C)c1F`, the Ki in [2], in data set [3] and in [4] was more than 5000 nM throughout.
Turning to `Cc1c(F)c(Oc2cccc(C(=N)N)c2)nc(Oc2cccc(C(=O)O)c2)c1F`, the inhibitory constant (Ki) in [2] is more than 5000 nM; in data set [3], 5000 nM; in [4], more than 5000 nM.
As to `Cc1c(F)c(Oc2cccc(CN)c2)nc(Oc2cccc(C(=N)N)c2)c1F`, the inhibitory constant (Ki) was more than 5000 nM in data set [2], 1400 nM in data set [3] and 2900 nM in data set [4].
Regarding `Cc1nccn1-c1cccc(Oc2cc(C(=O)O)cc(Oc3cc(C(=N)N)ccc3O)n2)c1`, the figures for the Ki in data set [2], in [3] and in data set [4] were 680 nM, 8 nM and 580 nM, respectively.
With `Cc1c(F)c(Oc2cccc(C(=N)N)c2)nc(Oc2cc(O)cc(C(=O)N(C)C)c2)c1F`, the inhibitory constant (Ki) in [2] was 740 nM; in [3], more than 5000 nM; in [4] it was 1900 nM.
With `Cc1c(F)c(Oc2cccc(C(=N)N)c2)nc(Oc2cccc(N3CCOCC3)c2)c1F`, the figures for the Ki in data set [2], in [3] and in data set [4] were more than 5000 nM, 650 nM and 2000 nM, respectively.
Consider `N=C(N)c1ccc(O)c(Oc2cc(C(=O)O)cc(Oc3cccc(C4=NCCN4)c3)n2)c1`, for which, in data set [5], the concentration at 1 h was found to be 1400 nM. The concentration at 0.5 h in data set [1] is 3000 nM.
As to `Cc1c(F)c(Oc2cccc(C(=N)N)c2)nc(Oc2cccc(C(=O)N3CCOCC3)c2)c1F`, the Ki in data set [2] was more than 5000 nM; in data set [3] it was 1400 nM; in [4], more than 5000 nM.
With `Cc1c(F)c(Oc2cccc(CC(=O)N(C)C)c2)nc(Oc2cccc(C(=N)N)c2)c1F`, the Ki in data set [2] is more than 5000 nM; in data set [3], 460 nM; in [4], 4200 nM.
The matching figures for `CCOC(=O)Cc1cccc(Oc2nc(Oc3cccc(C(=N)N)c3)c(F)c(C)c2F)c1`: more than 5000 nM, 810 nM and more than 5000 nM.
Take `Cc1c(F)c(Oc2cccc(C(=N)N)c2)nc(Oc2cccc(C(=O)C(C)C)c2)c1F`: the inhibitory constant (Ki) in [2] is more than 5000 nM; in [3], 2100 nM; in [4], 3800 nM.
The matching figures for `Cc1cn(C)c(-c2cccc(Oc3cc(C(=O)O)cc(Oc4cc(C(=N)N)ccc4O)n3)c2)n1`: 880 nM, 8.4 nM and 470 nM.
The matching figures for `CN(C)C(=O)c1cccc(Oc2cc(C(=O)O)cc(Oc3cccc(C(=N)N)c3)n2)c1`: more than 5000 nM, 263 nM and 730 nM.
In the same order, the values of `Cc1c(F)c(Oc2cccc(C(=O)N(C)C)c2)nc(Oc2cc(C(=N)N)cc(O)c2O)c1F` are 1200 nM, 23 nM and 1100 nM.
`Cc1c(F)c(Oc2cccc(NS(C)(=O)=O)c2)nc(Oc2cccc(C(=N)N)c2)c1F`: the Ki in data set [2] was 4900 nM; in data set [3], 3800 nM; in data set [4] it was 1900 nM.
With `CN1CCN=C1c1cccc(Oc2cc(C(=O)O)cc(Oc3cc(C(=N)N)ccc3O)n2)c1`, in data set [1], the concentration at 0.5 h amounted to 1100 nM. Besides, the concentration at 1 h in data set [6] worked out at 400 nM; in data set [7], 1400 nM. Also, the concentration at 2 h in [8] was 200 nM. Besides, the concentration at 4 h in [9] is 100 nM.
`Cc1c(F)c(Oc2cccc(C(=N)N)c2)nc(Oc2ccc(Cl)c(N(C)C)c2)c1F`: the results for the inhibition constant Ki in [2], in [3] and in data set [4] were 5300 nM, 500 nM and 1000 nM, respectively.
Consider `Cc1c(F)c(Oc2cccc(C(=N)N)c2)nc(Oc2cc(C(=O)N(C)C)cc(C(=O)N(C)C)c2)c1F`, for which the inhibition constant (Ki) in data set [2] was more than 5000 nM; in data set [3], 160 nM; in data set [4], 1600 nM.
In the same order, the values of `COc1c(O)cc(C(=N)N)cc1Oc1nc(Oc2cccc(C(=O)N(C)C)c2)c(F)c(C)c1F` are more than 5000 nM, 160 nM and more than 5000 nM.
Take `Cc1c(F)c(Oc2cccc(C(=N)N)c2)nc(Oc2cc(C(=O)N(C)C)ccc2O)c1F`: the Ki in [2] was more than 5000 nM; in [3], more than 5000 nM; in data set [4], 3700 nM.

In general, Ki refers to a dissociation constant, usually derived from enzyme kinetics or from competition with a known ligand. Low readings indicate tighter binding, high ones weaker binding.
